# Source: ChEMBL document CHEMBL1126092, “Design, synthesis, and biological evaluation of novel 4-substituted 1-methyl-1,2,3,6-tetrahydropyridine analogs of MPTP” (J Med Chem, 1992)
# How the values were obtained:
# Conditions in all cases: cattle
# [1] = biological target: T1, Amine oxidase [flavin-containing] B (Bos taurus, UniProt P56560); assay: Selectivity ratio for Vmax and KM values against MAO-B enzyme from bovine liver mitochondria
# T1 sequence (P56560 whole entry): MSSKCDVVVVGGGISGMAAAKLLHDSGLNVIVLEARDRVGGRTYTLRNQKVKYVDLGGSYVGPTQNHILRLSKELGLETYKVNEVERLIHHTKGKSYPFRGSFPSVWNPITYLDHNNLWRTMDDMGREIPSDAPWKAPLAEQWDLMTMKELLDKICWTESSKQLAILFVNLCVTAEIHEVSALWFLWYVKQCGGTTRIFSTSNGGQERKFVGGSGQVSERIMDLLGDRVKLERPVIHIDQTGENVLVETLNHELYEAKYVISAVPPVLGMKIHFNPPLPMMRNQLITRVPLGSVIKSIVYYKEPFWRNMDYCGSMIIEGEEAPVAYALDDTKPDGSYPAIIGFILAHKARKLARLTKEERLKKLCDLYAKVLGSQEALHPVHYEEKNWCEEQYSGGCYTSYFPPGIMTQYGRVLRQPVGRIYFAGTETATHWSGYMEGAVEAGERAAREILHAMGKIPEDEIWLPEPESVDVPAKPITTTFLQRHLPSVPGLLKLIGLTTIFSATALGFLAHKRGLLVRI
# How it was run: (§1)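 Bovine liver mitochondrial MAO-B, 0.05 unit/mL (unit = 1 μmol benzylamine→benzaldehyde per min; equivalent to 3.7 nmol protein), incubated at 37 °C in 0.1 M sodium phosphate pH 7.4. Reaction started by substrate addition, final 0.1–3.0 mM. Product formation monitored spectrophotometrically, initial rates taken 30–180 s after enzyme addition. Apparent Vmax and KM from double reciprocal plot.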
# [2] = biological target: T1, Amine oxidase [flavin-containing] B; assay: (§2) Tested against Monoamine oxidase B enzyme from bovine liver mitochondria; how it was run: as §1
# [3] = biological target: T2, Monoamine oxidase B (MAO-B) (Bos taurus, UniProt P56560); assay: as §2; how it was run: as §1
# T2 sequence (P56560 whole entry): T1 sequence (P56560 whole entry)
Compound,Ratio [1],Vmax [2] [nM/min],Km [3] [µM]
CN1CC=C(Sc2ccccc2)CC1,3425,,
CN1CC=C(Oc2ccccc2)CC1,688,,
CN1CC=C(OC(=O)N(C)c2ccccc2)CC1,67,,
CN1CC=C(Cc2ccccc2)CC1,2674,,
CN1CC=C(c2ccccc2)CC1,523,204,390
CN1CC=C(OC(=O)N(C)C)CC1,57,,
